# Measurements reported in ChEMBL document CHEMBL3045423, “Cynodontin: a fungal metabolite with antifungal properties” (J Agric Food Chem, 2003).
# Activity calls are given as the source filed them. The calls are words filed in the database; no cut-off is given here.
# What was measured:
# Verticillium dahliae = assay: Antifungal activity against Verticillium dahliae assessed as mycelial growth inhibition after 4 to 8 days; type: functional; details: read-out: ED50 (the source's name)
# Summary of the method: (§1)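 Test substance added in acetone (solvent at most 0.8% in treated and control plates) to sterilized potato dextrose agar. Plates inoculated with 0.5 cm mycelial blocks and incubated in the dark at 25 °C for 4-8 days depending on species. Linear growth inhibition estimated from colony diameter.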
# Botrytis cinerea [1] = assay: Antifungal activity against Botryotinia fuckeliana assessed as inhibition of conidia germination at 1 to 10 ug/mL after 5 hr by light adverse phase microscopic analysis; type: functional, organism-based
# Summary of the method: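 B. cinerea conidia (10^6/mL in water) applied as 0.2 mL droplets onto water-agar (agar plus deionized water) with or without test substance added in acetone. Incubated 5 h in the dark at 25 °C. Percent germination scored from 200 conidia per dish under light microscopy.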
# Botrytis cinerea [2] = assay: Antifungal activity against Botryotinia fuckeliana assessed as mycelial growth inhibition after 4 to 8 days; type: functional; details: read-out: ED50 (the source's name); summary of the method: as §1
# Sclerotinia sclerotiorum = assay: Antifungal activity against Sclerotinia sclerotiorum assessed as mycelial growth inhibition after 4 to 8 days; type: functional; details: read-out: ED50 (the source's name); summary of the method: as §1
# Sclerotinia minor = assay: Antifungal activity against Sclerotinia minor assessed as mycelial growth inhibition after 4 to 8 days; type: functional; details: read-out: ED50 (the source's name); summary of the method: as §1
# Brassica oleracea [3] = assay: Phytotoxicity in Brassica oleracea (broccoli) assessed as seed germination at 250 mg/mL applied as seed dressings after 8 to 14 days (reference value: […] +/- 4.2%); type: organism-based; details: in vivo
# Capsicum annuum = assay: Phytotoxicity in Capsicum annuum (pepper) assessed as seed germination at 250 mg/mL applied as seed dressings after 8 to 14 days (reference value: 84.7 +/- 4.6%); type: organism-based; details: in vivo
# Solanum melongena = assay: Phytotoxicity in Solanum melongena (eggplant) assessed as seed germination at 250 mg/mL applied as seed dressings after 8 to 14 days (reference value: 84.7 +/- 2.3%); type: organism-based; details: in vivo
# Lactuca sativa = assay: Phytotoxicity in Lactuca sativa (lettuce) assessed as seed germination at 250 mg/mL applied as seed dressings after 8 to 14 days (reference value: 90 +/- 5.3%); type: organism-based; details: in vivo
# Brassica oleracea [4] = assay: Phytotoxicity in Brassica oleracea (cabbage) assessed as seed germination at 250 mg/mL applied as seed dressings after 8 to 14 days (reference value: 90 +/- 5.3%); type: organism-based; details: in vivo
# Cucumis melo = assay: Phytotoxicity in Cucumis melo (muskmelon) assessed as seed germination at 250 mg/mL applied as seed dressings after 8 to 14 days (reference value: 90 +/- 2%); type: organism-based; details: in vivo
# Cucumis sativus = assay: Phytotoxicity in Cucumis sativus (cucumber) assessed as seed germination at 250 mg/mL applied as seed dressings after 8 to 14 days (reference value: […] +/- 1.2%); type: organism-based; details: in vivo
# [5] = test system: Brassica oleracea var. botrytis (cauliflower); assay: Phytotoxicity in Brassica oleracea var. botrytis assessed as seed germination at 250 mg/mL applied as seed dressings after 8 to 14 days (reference value: 97.3 +/- 1.2%); details: in vivo
# Solanum lycopersicum = assay: Phytotoxicity in Solanum lycopersicum (tomato) assessed as seed germination at 250 mg/mL applied as seed dressings after 8 to 14 days (reference value: 94 +/- 2%); type: organism-based; details: in vivo
Compound,EC50 (Verticillium dahliae),inhibition (Botrytis cinerea [1]),EC50 (Botrytis cinerea [2]),EC50 (Sclerotinia sclerotiorum),EC50 (Sclerotinia minor),Activity (Brassica oleracea [3]),Activity (Capsicum annuum),Activity (Solanum melongena),Activity (Lactuca sativa),Activity (Brassica oleracea [4]),Activity (Cucumis melo),Activity (Cucumis sativus),Activity [5],Activity (Solanum lycopersicum)
Cc1cc(O)c2c(c1)C(=O)c1cc(O)cc(O)c1C2=O [EMODIN],> 100 µg/mL,inactive,41.2 µg/mL,66.5 µg/mL,38.9 µg/mL,,,,,,,,,
O=C1c2ccccc2C(=O)c2ccccc21 [ANTHRAQUINONE],> 100 µg/mL,inactive,> 100 µg/mL,> 100 µg/mL,> 100 µg/mL,87.3%,85.3%,82.7%,88%,88%,,,,
Cc1cc(O)c2c(c1)C(=O)c1cccc(O)c1C2=O [CHRYSOPHANOL],> 100 µg/mL,inactive,> 100 µg/mL,> 100 µg/mL,74.1 µg/mL,,,,,,,,,
Cc1cc(O)c2c(c1O)C(=O)c1c(O)ccc(O)c1C2=O [Cynodontin],11.5 µg/mL,inactive,5.25 µg/mL,5.52 µg/mL,4.31 µg/mL,88%,84.7%,82.7%,96.7%,89.3%,90.7%,94%,96.7%,95.3%
